According to ChEMBL document CHEMBL4680236, “Design, synthesis and structure-activity relationships of novel 15-membered macrolides: Quinolone/quinoline-containing sidechains tethered to the C-6 position of azithromycin acylides” (Eur J Med Chem, 2020):
pIC50: −log10 of the molar value. In brackets after ≈: the same amount, converted by molar mass.

Columns and labels:
Staphylococcus aureus [1] = assay: Bactericidal activity against MLSB/methicillin-resistant Staphylococcus aureus 15B196; format: functional
Outline: (§1)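 Bacteria were exposed to 1- to 8-fold their MIC of test sample, then transferred to fresh culture medium without antibacterial compound and incubated for the required time. Colonies were then counted. MBC is the lowest concentration giving a reduction in colony number of >3 Log₁₀.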

Streptococcus pneumoniae [2] = assay: Ratio of MBC to MIC against Erythromycin-susceptible Streptococcus pneumoniae ATCC 49619; format: functional
Streptococcus pneumoniae [3] = assay: Ratio of MBC to MIC against MLSB-resistant Streptococcus pneumoniae 07P390 harboring ermB; format: functional
Staphylococcus aureus [4] = assay: Antibacterial activity against MLSB/methicillin/ciprofloxacin-resistant Staphylococcus aureus PU32 harboring ermA gene assessed as reduction in microbial growth relative to ciprofloxacin; format: functional
Haemophilus influenzae [5] = assay: Ratio of MBC to MIC against azithromycin-susceptible Haemophilus influenzae ATCC 49247; format: functional
Staphylococcus aureus [6] = assay: Ratio of MBC to MIC against MLSB/methicillin-resistant Staphylococcus aureus 15B196; format: functional
Escherichia coli [7] = assay: Antibacterial activity against Escherichia coli JW5503-KanS depletion of toIC efflux gene assessed as reduction in microbial growth; format: functional
Haemophilus influenzae [8] = assay: Antibacterial activity against azithromycin-susceptible Haemophilus influenzae ATCC 49247 assessed as reduction in microbial growth; format: functional
Streptococcus pneumoniae [9] = assay: Antibacterial activity against MLSB-resistant Streptococcus pneumoniae 07P390 harboring ermB gene assessed as reduction in microbial growth; format: functional
[10] = target: T1, DNA gyrase (Escherichia coli) (UniProt P0AES6+P0AES4); conditions: time 15.0 min
Staphylococcus aureus [11] = assay: Antibacterial activity against MLSB/methicillin/ciprofloxacin-resistant Staphylococcus aureus PU32 harboring ermA gene assessed as reduction in microbial growth; format: functional
Staphylococcus aureus [12] = assay: Bactericidal activity against MLSB/methicillin/ciprofloxacin-resistant Staphylococcus aureus PU32 harboring ermA gene; format: functional; outline: as §1
Streptococcus pneumoniae [13] = assay: Antibacterial activity against Erythromycin-susceptible Streptococcus pneumoniae ATCC 49619 assessed as reduction in microbial growth; format: functional
Streptococcus pneumoniae [14] = assay: Bactericidal activity against Erythromycin-susceptible Streptococcus pneumoniae ATCC 49619; format: functional
Outline: (§2)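 Bacteria were exposed to 1- to 8-fold MIC of the sample, then transferred to fresh medium without antibacterial. After further incubation, colonies were counted. MBC was taken as the lowest concentration giving a >3 log10 reduction in colony number.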

Escherichia coli [15] = assay: Antibacterial activity against Escherichia coli JW5503-1 depletion of toIC efflux gene assessed as reduction in microbial growth; format: functional
Haemophilus influenzae [16] = assay: Antibacterial activity against azithromycin-susceptible Haemophilus influenzae ATCC 49247 assessed as reduction in microbial growth relative to ciprofloxacin; format: functional
Staphylococcus aureus [17] = assay: Antibacterial activity against MLSB/methicillin-resistant Staphylococcus aureus 15B196 assessed as reduction in microbial growth; format: functional
Staphylococcus aureus [18] = assay: Ratio of MBC to MIC against MLSB/methicillin/ciprofloxacin-resistant Staphylococcus aureus PU32 harboring ermA gene; format: functional
Streptococcus pneumoniae [19] = assay: Bactericidal activity against MLSB-resistant Streptococcus pneumoniae 07P390 harboring ermB gene assessed as reduction in microbial growth; format: functional; outline: as §1
Streptococcus pneumoniae [20] = assay: Bactericidal activity against penicillin-susceptible Streptococcus pneumoniae PU09 harboring mef gene; format: functional; outline: as §1
Escherichia coli [21] = assay: Antibacterial activity against Escherichia coli BW25113 depletion of toIC efflux gene assessed as reduction in microbial growth; format: functional
[22] = target: T1, DNA gyrase (Escherichia coli); assay: Poison activity at Escherichia coli DNA gyrase assessed as stabilization of DNA cleavage complex by measuring linear plasmid DNA formation using supercoiled pBR322 incubated for 15 mins by electrophoresis relative to ciprofloxacin; format: protein-complex assay
Outline: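 Cleavage assay with 0.3 µg supercoiled pBR322 and 10 units E. coli gyrase. Buffer: 50 mM Tris-HCl pH 8.0, 10 mM MgCl2, 10 mM DTT, 50 µg/mL BSA, 1 mM ATP, 5 µg/mL tRNA; 37 °C, 15 min. Then 1% SDS for 5 min, then 25 mM EDTA plus 100 µg/mL proteinase K for 30 min. Phenol/chloroform extraction, then 1.2% agarose with ethidium bromide.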

Staphylococcus aureus [23] = assay: Antibacterial activity against MLSB/methicillin-resistant Staphylococcus aureus 15B196 assessed as reduction in microbial growth relative to ciprofloxacin; format: functional
Streptococcus pneumoniae [24] = assay: Ratio of MBC to MIC against penicillin-susceptible Streptococcus pneumoniae PU09; format: functional
Haemophilus influenzae [25] = assay: Bactericidal activity against azithromycin-susceptible Haemophilus influenzae ATCC 49247; format: functional; outline: as §2
DNA gyrase = DNA gyrase (Escherichia coli, UniProt P0AES4+P0AES6); assay: Inhibition of Escherichia coli DNA gyrase using relaxed DNA as substrate incubated for 15 mins by ethidium bromide-based agarose gel electrophoresis; format: protein-complex assay
Outline: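 Supercoiling assay with relaxed pBR322 (0.3 µg), made by treating negatively supercoiled pBR322 with E. coli topoisomerase I, and 1 unit E. coli gyrase. Buffer: 50 mM Tris-HCl pH 8.0, 10 mM MgCl2, 100 mM potassium glutamate, 10 mM DTT, 50 µg/mL BSA, 1 mM ATP. Run 37 °C, 15 min, stopped with 25 mM EDTA. IC50 in µM.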

Streptococcus pneumoniae [26] = assay: Antibacterial activity against penicillin-susceptible Streptococcus pneumoniae PU09 harboring mef gene assessed as reduction in microbial growth; format: functional
Klebsiella pneumoniae [27] = assay: Antibacterial activity against ESBL producing Klebsiella pneumoniae 16-14 assessed as reduction in microbial growth; format: functional
Klebsiella pneumoniae [28] = assay: Antibacterial activity against NDM-1 producing Klebsiella pneumoniae ATCC BAA-2146 assessed as reduction in microbial growth; format: functional
Enterococcus faecium = assay: Antibacterial activity against vancomycin-resistant Enterococcus faecium ATCC 700221 assessed as reduction in microbial growth
Pseudomonas aeruginosa = assay: Antibacterial activity against Pseudomonas aeruginosa ATCC 27853 assessed as reduction in microbial growth; format: functional
Staphylococcus aureus [29] = assay: Antibacterial activity against methicillin-susceptible Staphylococcus aureus ATCC 29213 assessed as reduction in microbial growth; format: functional
Escherichia coli [30] = assay: Antibacterial activity against ESBL negative Escherichia coli 16-7 assessed as reduction in microbial growth; format: functional
Klebsiella aerogenes = assay: Antibacterial activity against Enterobacter aerogenes ATCC 13048 assessed as reduction in microbial growth; format: functional
[31] = test system: Staphylococcus epidermidis; assay: Antibacterial activity against methicillin-resistant Staphylococcus epidermidis 16-5 assessed as reduction in microbial growth; format: functional
Shigella = assay: Antibacterial activity against Shigella ATCC 12022 assessed as reduction in microbial growth; format: functional
[32] = test system: Staphylococcus epidermidis; assay: Antibacterial activity against methicillin-susceptible Staphylococcus epidermidis ATCC 12228 assessed as reduction in microbial growth; format: functional
Acinetobacter baumannii = assay: Antibacterial activity against Acinetobacter baumannii ATCC 19606 assessed as reduction in microbial growth; format: functional; conditions: ATCC 19606 = CIP 70.34 = JCM 6841
Escherichia coli [33] = assay: Antibacterial activity against ESBL positive Escherichia coli 16-1 assessed as reduction in microbial growth; format: functional
Escherichia coli [34] = assay: Antibacterial activity against NDM-1 producing Escherichia coli […] assessed as reduction in microbial growth; format: functional
Staphylococcus aureus [35] = assay: Antibacterial activity against methicillin-resisitant Staphylococcus aureus 16-30 assessed as reduction in microbial growth; format: functional
Enterococcus faecalis = assay: Antibacterial activity against vancomycin-susceptible Enterococcus faecalis ATCC 29212 assessed as reduction in microbial growth; format: functional
Enterobacter cloacae = assay: Antibacterial activity against Enterobacter cloacae ATCC 43560 assessed as reduction in microbial growth; format: functional
Streptococcus pyogenes [36] = assay: Ratio of MBC to MIC against MLSB-resistant Streptococcus pyogenes 12-206 harboring ermA gene; format: functional
Streptococcus pyogenes [37] = assay: Antibacterial activity against MLSB-resistant Streptococcus pyogenes 12-206 harboring ermA gene assessed as reduction in microbial growth; format: functional
Streptococcus pyogenes [38] = assay: Bactericidal activity against MLSB-resistant Streptococcus pyogenes 12-206 harboring ermA gene; format: functional; outline: as §1

Row | Compound | MBC (Staphylococcus aureus [1]) | Ratio (Streptococcus pneumoniae [2]) | Ratio (Streptococcus pneumoniae [3]) | fold change (FC) (Staphylococcus aureus [4]) | Ratio (Haemophilus influenzae [5]) | Ratio (Staphylococcus aureus [6]) | MIC (Haemophilus influenzae [8]) | MIC (Streptococcus pneumoniae [9]) | MIC (Staphylococcus aureus [11]) | MBC (Staphylococcus aureus [12]) | MIC (Streptococcus pneumoniae [13]) | MBC (Streptococcus pneumoniae [14]) | fold change (FC) (Haemophilus influenzae [16]) | MIC (Staphylococcus aureus [17]) | MBC (Streptococcus pneumoniae [19]) | MBC (Streptococcus pneumoniae [20]) | fold change (FC) (Staphylococcus aureus [23]) | Ratio (Streptococcus pneumoniae [24]) | MBC (Haemophilus influenzae [25]) | MIC (Streptococcus pneumoniae [26]) | other results
1 | CC[C@H]1OC(=O)[C@H](C)[C@@H](OC(=O)Cc2ccccn2)[C@H](C)[C@@H](O[C@@H]2O[C@H](C)C[C@H](N(C)C)[C@H]2O)[C@](C)(OC(=O)CCN2CCN(c3cc4c(cc3F)c(=O)c(C(=O)O)cn4C3CC3)CC2)C[C@@H](C)CN(C)[C@H](C)[C@@H](O)[C@]1(C)O | 128 µg/mL (≈ 117 µM) | 2 | 8 | 0.076 | 1 | 8 | 0.25 µg/mL | 4 µg/mL | 16 µg/mL | > 128 µg/mL | 0.125 µg/mL | 0.25 µg/mL (≈ 0.228 µM) | 19 | 16 µg/mL | 32 µg/mL | 4 µg/mL (≈ 3.65 µM) | 9.7 | 2 | 0.25 µg/mL (≈ 0.228 µM) | 2 µg/mL | MIC (Escherichia coli [7]): 1 µg/mL; EC [10]: 69.5 µM; MIC (Escherichia coli [15]): 1 µg/mL; Ratio (Staphylococcus aureus [18]): >8; MIC (Escherichia coli [21]): 4 µg/mL; Activity [22]: 28%; pIC50 (DNA gyrase): 4.36
2 | CC[C@H]1OC(=O)[C@H](C)[C@@H](OC(=O)Cc2ccccn2)[C@H](C)[C@@H](O[C@@H]2O[C@H](C)C[C@H](N(C)C)[C@H]2O)[C@](C)(OC(=O)CCNCCC#Cc2cnc3ccccc3c2)C[C@@H](C)CN(C)[C@H](C)[C@@H](O)[C@]1(C)O | > 256 µg/mL | 2 | >8 | 0.0054 | 2 | – | 2 µg/mL | 0.5 µg/mL | 1 µg/mL | > 8 µg/mL | 0.062 µg/mL | 0.125 µg/mL (≈ 0.13 µM) | 172 | 128 µg/mL | > 4 µg/mL | 1 µg/mL (≈ 1.04 µM) | 88 | 1 | 4 µg/mL (≈ 4.17 µM) | 1 µg/mL | MIC (Klebsiella pneumoniae [27]): 16 µg/mL; MIC (Klebsiella pneumoniae [28]): 32 µg/mL; MIC (Enterococcus faecium): > 64 µg/mL; MIC (Pseudomonas aeruginosa): > 64 µg/mL; MIC (Staphylococcus aureus [29]): 1 µg/mL; MIC (Escherichia coli [30]): 8 µg/mL; MIC (Klebsiella aerogenes): 32 µg/mL; MIC [31]: > 64 µg/mL; MIC (Shigella): 8 µg/mL; MIC [32]: 0.25 µg/mL; MIC (Acinetobacter baumannii): > 64 µg/mL; MIC (Escherichia coli [33]): 8 µg/mL; MIC (Escherichia coli [34]): 8 µg/mL; MIC (Staphylococcus aureus [35]): > 64 µg/mL; Ratio (Staphylococcus aureus [18]): >8; MIC (Enterococcus faecalis): 1 µg/mL; MIC (Enterobacter cloacae): 32 µg/mL
3 | CC[C@H]1OC(=O)[C@H](C)[C@@H](OC(=O)Cc2ccccn2)[C@H](C)[C@@H](O[C@@H]2O[C@H](C)C[C@H](N(C)C)[C@H]2O)[C@](C)(OC(=O)CCN2CCN(c3c(F)cc4c(=O)c(C(N)=O)cn(C5CC5)c4c3OC)CC2C)C[C@@H](C)CN(C)[C@H](C)[C@@H](O)[C@]1(C)O (some centres not stated) | 8 µg/mL (≈ 7.03 µM) | 2 | 1 | 0.14 | 1 | 1 | 0.5 µg/mL | 8 µg/mL | 128 µg/mL | > 256 µg/mL | 0.5 µg/mL | 1 µg/mL (≈ 0.878 µM) | 36 | 8 µg/mL | 8 µg/mL | 8 µg/mL (≈ 7.03 µM) | 1.2 | 4 | 0.5 µg/mL (≈ 0.439 µM) | 2 µg/mL | MIC (Escherichia coli [7]): 0.5 µg/mL; EC [10]: 18.2 µM; Ratio (Streptococcus pyogenes [36]): >8; MIC (Streptococcus pyogenes [37]): 8 µg/mL; MIC (Escherichia coli [15]): 0.5 µg/mL; MBC (Streptococcus pyogenes [38]): > 64 µg/mL; MIC (Escherichia coli [21]): 2 µg/mL; Activity [22]: 71%; pIC50 (DNA gyrase): 5.02
